We go through 15 compounds from ChEMBL document CHEMBL1152290, “Bis-pyranobenzoquinones as a new family of reversal agents of the multidrug resistance phenotype mediated by P-glycoprotein in mammalian cells and the protozoan parasite Leishmania” (J Med Chem, 2008).

In series [1] the test system is Leishmania tropica. The experiment in a line: Growth inhibition of Leishmania tropica promastigotes expressing MDR1 at 10 uM after 72 hrs by MTT assay in presence of daunorubicin relative to control. Type of series: functional. The conditions noted are these: for inhibition of growth at 10 µM: MDR1, 72 h, read-out: GI. Put shortly: (§1)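 L. tropica promastigotes in log phase were resuspended at 6×10^6 cells/mL in modified RPMI 1640 with 20% heat-inactivated FBS and exposed to compound for 72 h at 28 °C. Viability was read by MTT. The resistant line overexpresses a Pgp-like transporter and is maintained in 150 µM daunorubicin.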
For orientation: Formazan colour is commonly taken as a measure of viable cells.

The target of series [2] is T1, ATP-dependent translocase ABCB1 (Homo sapiens, UniProt P08183). As to the kind of experiment: Inhibition of human MDR1 overexpressed in mouse NIH/3T3 cells assessed as daunorubicin accumulation by flow cytometry relative to control. To be noted: nih3t3. It counts as cell-based. In a few lines:
(§2)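 MDR1 and wild-type NIH-3T3 cells were incubated 0.5 h at 37 °C in DMEM plus 10% HIFBS with 2 µM daunorubicin and varying compound concentrations. Cells were washed, trypsinized, taken up in cold PBS, gated to exclude debris, and FL2 fluorescence was measured. Signals were converted to % Pgp inhibition normalized to wild type and fitted to y = Bmax·x/(Ki + x). Three experiments in triplicate.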
(Flow cytometry measures light scatter and fluorescence of single cells or particles in a stream.)

Series [3] is described as follows: Intrinsic cytotoxicity against wild type mouse NIH/3T3 cells at 10 uM after 72 hrs by MTT assay. The conditions noted are these: wild type NIH/3T3 cells, read-out: INH. Type of series: cell-based, NIH3T3. In a few lines:
(§3)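 Wild-type or MDR1 NIH-3T3 cells were plated at 3.5×10^3 per well and allowed to attach for 24 h at 37 °C under 5% CO2. Compound was then added at 10 µM and intrinsic cytotoxicity was measured by MTT colorimetric assay. Mean ±SD of three independent experiments performed in triplicate.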

Series [4] concerns the target T1, ATP-dependent translocase ABCB1. As to the kind of experiment: Inhibition of human MDR1 overexpressed in mouse NIH/3T3 cells assessed as daunorubicin accumulation at 10 uM by spectrofluorimetry. It counts as cell-based. To be noted: nih3t3, 10 µM. Put shortly:
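NIH-3T3 cells transfected with human MDR1-G185 were incubated 2 h at 37 °C with 10 µM daunorubicin, with or without 10 µM compound, in DMEM plus 10% HIFBS. Cells were washed twice, lysed in SDS/Tris buffer pH 7.4 overnight at 4 °C, and read by plate fluorometry. Uptake is expressed relative to wild-type NIH-3T3 accumulation (100%). Three independent experiments, ±SD.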

For series [5] the target is unchanged. The experiment in a line: Inhibition of human MDR1 overexpressed in mouse NIH/3T3 cells assessed as daunorubicin accumulation by flow cytometry. Type of series: cell-based, NIH3T3. Put shortly: as §2
Series [6] addresses Multidrug resistance-associated protein 1 (Homo sapiens, UniProt P33527). As to the kind of experiment: Inhibition of MRP1 expressed in human 2008 cells assessed as calcein-AM accumulation at 10 uM by spectrofluorimetry. Type of series: cell-based. The conditions noted are these: human, 2008, 10 µM. Put shortly:
(§4)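 Transfected cell monolayers were incubated 2 h at 37 °C with or without 10 µM compound in DMEM plus 10% HIFBS. Substrates were 5 µM mitoxantrone for HEK293-BCRP (R482) or 2 µM calcein-AM for 2008-MRP1. Cells were washed twice, lysed overnight at 4 °C in the dark in 20 mM Tris-HCl pH 7.4 with 0.2% SDS, and lysate fluorescence was read on a microplate spectrofluorometer.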

The target of series [7] is T2, Broad substrate specificity ATP-binding cassette transporter ABCG2 (Homo sapiens, UniProt Q9UNQ0).
T2 sequence (Q9UNQ0 whole entry): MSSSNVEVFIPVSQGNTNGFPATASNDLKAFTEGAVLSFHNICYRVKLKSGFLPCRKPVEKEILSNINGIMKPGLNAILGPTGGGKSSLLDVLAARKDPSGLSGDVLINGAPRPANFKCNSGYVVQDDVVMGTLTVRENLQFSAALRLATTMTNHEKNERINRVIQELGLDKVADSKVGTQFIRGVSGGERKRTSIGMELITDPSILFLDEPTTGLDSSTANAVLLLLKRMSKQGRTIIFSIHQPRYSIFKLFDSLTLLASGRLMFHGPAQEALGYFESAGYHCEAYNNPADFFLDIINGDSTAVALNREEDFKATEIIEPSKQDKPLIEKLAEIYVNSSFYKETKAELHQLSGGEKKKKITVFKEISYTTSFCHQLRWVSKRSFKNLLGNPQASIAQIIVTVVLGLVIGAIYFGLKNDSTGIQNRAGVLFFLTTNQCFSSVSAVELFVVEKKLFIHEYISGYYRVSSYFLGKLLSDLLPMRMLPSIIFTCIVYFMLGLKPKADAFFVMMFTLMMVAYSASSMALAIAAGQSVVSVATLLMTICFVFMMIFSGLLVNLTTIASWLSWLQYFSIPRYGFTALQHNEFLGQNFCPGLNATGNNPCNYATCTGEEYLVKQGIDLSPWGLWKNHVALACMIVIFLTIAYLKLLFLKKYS
The experiment in a line: Inhibition of BCRP expressed in HEK293 cells assessed as mitoxantrone accumulation at 10 uM by spectrofluorimetry. It counts as cell-based. To be noted: hek293, 10 µM. Put shortly:
as §4

The subject of series [8] is NIH3T3. As to the kind of experiment: Intrinsic cytotoxicity against mouse NIH/3T3 cells overexpressing MDR1 at 10 uM after 72 hrs by MTT assay. It counts as functional. To be noted: NIH3T3, 72 h. Put shortly:
as §3

The subject of series [9] is NIH3T3. As to the kind of experiment: Intrinsic cytotoxicity against mouse NIH/3T3 cells overexpressing MDR1 after 72 hrs by MTT assay. It counts as functional, cell-based. The conditions noted are these: NIH3T3, 72 h.
Series [10] is described as follows: Intrinsic cytotoxicity against wild type mouse NIH/3T3 cells after 72 hrs by MTT assay. The conditions noted are these: NIH3T3, 72 h. It counts as cell-based.
The test system of series [11] is NIH3T3. The experiment in a line: Resistance index, ratio of IC50 for mouse NIH/3T3 cells expressing MDR1 to IC50 for wild type mouse NIH/3T3 cells. In a few lines: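 Cells were plated at 3.5×10^3 per well and attached for 24 h. MDR1 and wild-type NIH-3T3 cells were exposed for 72 h at 37 °C to increasing daunorubicin, with or without 10, 3 or 1 µM modulator. Growth was read by MTT, and IC50 came from four-parameter logistic fits. RI is the IC50 in MDR1 cells divided by the IC50 in wild-type cells. Three independent experiments.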

The nature of series [12]: Intrinsic cytotoxicity against wild type mouse NIH/3T3 cells at 3 uM after 72 hrs by MTT assay. The conditions noted are these: wild type NIH/3T3 cells.
Series [13] has as its system NIH3T3. The experiment in a line: Intrinsic cytotoxicity against mouse NIH/3T3 cells overexpressing MDR1 at 3 uM after 72 hrs by MTT assay. It counts as functional. The conditions noted are these: NIH3T3, 72 h.
Series [14] relates to Leishmania tropica. The experiment in a line: Growth inhibition of wild type Leishmania tropica promastigotes at 10 uM after 72 hrs by MTT assay relative to control. Type of series: functional. The conditions noted are these: read-out: GI. In a few lines: as §1

Active and inactive are the calls of the source. No cut-off for these calls is given here.

What is called Ki is the dissociation constant of the complex between target and ligand, obtained from inhibition or displacement. What is called inhibition is how much of the control response was suppressed. Read a low inhibition as little suppression. One may read the IC50 as the concentration that inhibits the measured activity by half.

Sequence of Multidrug resistance-associated protein 1 (P33527 whole entry): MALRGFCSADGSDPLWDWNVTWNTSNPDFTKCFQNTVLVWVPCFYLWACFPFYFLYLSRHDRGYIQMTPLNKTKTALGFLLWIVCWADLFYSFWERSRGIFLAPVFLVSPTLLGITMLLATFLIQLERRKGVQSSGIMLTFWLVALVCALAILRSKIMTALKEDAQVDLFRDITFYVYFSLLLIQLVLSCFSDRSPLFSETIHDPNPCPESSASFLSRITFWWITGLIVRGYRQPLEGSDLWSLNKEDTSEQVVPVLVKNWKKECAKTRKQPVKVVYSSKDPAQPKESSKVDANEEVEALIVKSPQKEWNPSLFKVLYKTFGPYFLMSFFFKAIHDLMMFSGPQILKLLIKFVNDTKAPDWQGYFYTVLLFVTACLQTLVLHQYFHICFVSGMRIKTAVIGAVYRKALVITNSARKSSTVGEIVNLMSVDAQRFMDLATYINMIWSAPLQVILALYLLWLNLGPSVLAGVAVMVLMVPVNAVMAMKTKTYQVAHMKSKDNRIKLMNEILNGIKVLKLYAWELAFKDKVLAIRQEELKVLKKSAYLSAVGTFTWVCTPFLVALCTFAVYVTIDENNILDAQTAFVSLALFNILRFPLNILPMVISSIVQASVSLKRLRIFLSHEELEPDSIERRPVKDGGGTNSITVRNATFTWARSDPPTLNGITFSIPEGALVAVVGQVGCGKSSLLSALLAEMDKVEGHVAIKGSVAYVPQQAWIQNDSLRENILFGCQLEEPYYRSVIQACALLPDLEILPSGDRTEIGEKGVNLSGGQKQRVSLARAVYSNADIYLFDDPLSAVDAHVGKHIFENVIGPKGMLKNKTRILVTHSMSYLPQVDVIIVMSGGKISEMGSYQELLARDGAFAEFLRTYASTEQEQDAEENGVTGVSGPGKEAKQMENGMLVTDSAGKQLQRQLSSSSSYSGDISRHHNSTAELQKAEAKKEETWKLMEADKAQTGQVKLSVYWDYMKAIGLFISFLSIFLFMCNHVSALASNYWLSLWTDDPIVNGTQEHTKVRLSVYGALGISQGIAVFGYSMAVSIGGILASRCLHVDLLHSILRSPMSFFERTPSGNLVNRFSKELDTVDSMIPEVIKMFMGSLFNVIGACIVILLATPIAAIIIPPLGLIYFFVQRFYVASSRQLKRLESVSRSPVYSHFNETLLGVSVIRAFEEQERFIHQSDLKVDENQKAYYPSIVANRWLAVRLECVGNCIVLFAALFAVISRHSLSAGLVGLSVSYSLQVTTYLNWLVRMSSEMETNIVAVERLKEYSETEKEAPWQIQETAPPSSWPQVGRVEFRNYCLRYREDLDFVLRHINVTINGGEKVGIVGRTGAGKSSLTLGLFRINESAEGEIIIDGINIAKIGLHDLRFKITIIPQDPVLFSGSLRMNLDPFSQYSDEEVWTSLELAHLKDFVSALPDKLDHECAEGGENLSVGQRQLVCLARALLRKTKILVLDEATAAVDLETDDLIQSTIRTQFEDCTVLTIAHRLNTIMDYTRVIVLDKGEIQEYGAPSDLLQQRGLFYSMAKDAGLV
T1 sequence (P08183 whole entry): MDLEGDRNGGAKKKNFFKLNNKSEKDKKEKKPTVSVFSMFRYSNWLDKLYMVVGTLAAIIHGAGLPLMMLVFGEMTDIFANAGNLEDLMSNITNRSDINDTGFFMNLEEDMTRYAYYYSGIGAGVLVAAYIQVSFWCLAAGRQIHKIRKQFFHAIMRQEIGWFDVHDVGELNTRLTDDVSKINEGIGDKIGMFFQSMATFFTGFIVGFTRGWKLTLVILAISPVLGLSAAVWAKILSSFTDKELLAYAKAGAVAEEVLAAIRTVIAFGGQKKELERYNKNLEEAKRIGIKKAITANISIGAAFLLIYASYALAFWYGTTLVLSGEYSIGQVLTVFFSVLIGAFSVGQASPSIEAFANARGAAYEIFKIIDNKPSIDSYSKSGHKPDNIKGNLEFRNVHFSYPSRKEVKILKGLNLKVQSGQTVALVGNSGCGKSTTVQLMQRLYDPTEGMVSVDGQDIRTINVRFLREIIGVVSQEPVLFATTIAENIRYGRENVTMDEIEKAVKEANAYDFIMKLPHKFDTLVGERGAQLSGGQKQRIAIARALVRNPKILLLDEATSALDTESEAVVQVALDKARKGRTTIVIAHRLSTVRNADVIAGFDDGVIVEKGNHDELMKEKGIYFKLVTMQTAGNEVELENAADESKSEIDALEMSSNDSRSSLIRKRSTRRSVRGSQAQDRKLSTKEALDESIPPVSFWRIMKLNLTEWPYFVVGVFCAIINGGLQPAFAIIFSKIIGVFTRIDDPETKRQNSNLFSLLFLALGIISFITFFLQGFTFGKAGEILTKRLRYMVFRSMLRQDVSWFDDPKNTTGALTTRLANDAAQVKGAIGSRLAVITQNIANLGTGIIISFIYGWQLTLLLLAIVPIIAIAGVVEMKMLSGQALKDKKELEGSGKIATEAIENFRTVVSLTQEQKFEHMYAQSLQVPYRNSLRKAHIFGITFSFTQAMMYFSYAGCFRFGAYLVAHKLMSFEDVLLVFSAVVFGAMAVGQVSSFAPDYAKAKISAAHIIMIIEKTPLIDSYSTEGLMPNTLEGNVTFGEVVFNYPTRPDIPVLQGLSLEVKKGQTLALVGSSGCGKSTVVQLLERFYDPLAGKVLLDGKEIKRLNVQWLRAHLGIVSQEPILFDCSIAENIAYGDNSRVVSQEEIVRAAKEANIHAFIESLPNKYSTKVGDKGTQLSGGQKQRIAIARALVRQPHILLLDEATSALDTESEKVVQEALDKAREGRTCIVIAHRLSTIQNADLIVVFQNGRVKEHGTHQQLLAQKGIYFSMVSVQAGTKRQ

Turning to `C[C@@H]1CC[C@H]2[C@H](C1)C1=C(OC2(C)C)C2=C(C(=O)C1=O)[C@H]1C[C@@H](C)CC[C@@H]1C(C)(C)O2`, the inhibition of growth at 10 µM in series [1] is over 75%.

Turning to `C[C@@H]1CC[C@@H]2[C@@H](C1)C1=C(OC2(C)C)C(=O)C2=C(OC(C)(C)[C@@H]3CC[C@@H](C)C[C@@H]23)C1=O`, the “inhibition (INH)” value in series [2] is recorded as 72%. Also, the cytotoxicity at 72 h, 10 µM in series [3] worked out at 0%. The Activity entry in series [4] was “Active”; in [6], “Not Active”; in series [7], “Not Active”. Further, in [5], the Ki was determined as 0.77 µM. The compound also had an inhibition at 10 µM in series [8] of 18.1%.

Turning to `COc1ccc2c(c1)OC[C@H]1[C@@H]2C2=C(OC1(C)C)C1=C(C(=O)C2=O)[C@H]2c3ccc(OC)cc3OC[C@H]2C(C)(C)O1`, the outcome in [1] was inactive. The “inhibition (INH)” value in series [2] turned out to be 105.8%. In addition, in [3], the cytotoxicity at 72 h, 10 µM turned out to be 9.7%. In addition, the Activity entry in series [4] is recorded as “Active”; in series [6], “Not Active”; in series [7], “Not Active”. Also, the Ki in series [5] is 0.42 µM. The compound also showed an inhibition at 10 µM in series [8] of 3.5%.

As for `CC1(C)OC2=C(C(=O)C(=O)C3=C2OC(C)(C)[C@H]2COc4c(Br)cc(Br)cc4[C@@H]32)[C@H]2c3cc(Br)cc(Br)c3OC[C@H]21`, the result in series [1] was inactive.

On to `COc1ccc2c(c1)OC[C@H]1[C@@H]2C2=C(OC1(C)C)C1=C(C(=O)C2=O)[C@@H]2c3ccc(OC)cc3OC[C@@H]2C(C)(C)O1`, for which the inhibition of growth at 10 µM in [1] is over 75%. For the same compound, the “inhibition (INH)” value in [2] stood at 112.5%. Besides, the cytotoxicity at 72 h, 10 µM in [3] was 24.7%. In addition, the Activity entry in [4] is on record as “Active”; in series [6] it was “Not Active”; in series [7], “Not Active”. Moreover, in series [5], the Ki came out at 1.04 µM. This compound also registered an inhibition at 10 µM in series [8] of 10.8%.

`C[C@H]1CC[C@@H]2[C@@H]1C1=C(OC2(C)C)C2=C(C(=O)C1=O)[C@H]1[C@@H](CC[C@@H]1C)C(C)(C)O2`: in series [1], the inhibition of growth at 10 µM is over 75%.

On to `CC1(C)OC2=C(C(=O)C(=O)C3=C2OC(C)(C)[C@H]2COc4ccc(Br)cc4[C@@H]32)[C@H]2c3cc(Br)ccc3OC[C@H]21`, for which the outcome in series [1] was inactive.

Take `COc1ccc2c(c1)OC[C@@H]1[C@H]2C2=C(OC1(C)C)C(=O)C1=C(OC(C)(C)[C@@H]3COc4cc(OC)ccc4[C@H]13)C2=O`: the outcome in series [1] was inactive. The “inhibition (INH)” value in [2] was determined as 104.3%. Further, the cytotoxicity at 72 h, 10 µM in series [3] was 6.5%. Besides, the Activity result is reported as “Active” in series [4], “Not Active” in series [6] and “Not Active” in [7]. In addition, the Ki in series [5] is 0.51 µM. Further, the inhibition at 10 µM in series [8] is 0%.

For `CC1(C)OC2=C(C(=O)C(=O)C3=C2OC(C)(C)[C@H]2COc4c(Br)cc(Br)cc4[C@@H]32)[C@@H]2c3cc(Br)cc(Br)c3OC[C@@H]21`, the outcome in series [1] was inactive.

In series [8], `COc1ccc(CCN(C)CCCC(C#N)(c2ccc(OC)c(OC)c2)C(C)C)cc1OC` (stereo not drawn) displayed an inhibition at 10 µM of 11.2%.

On to `COc1cccc2c1C(=O)c1c(O)c3c(c(O)c1C2=O)C[C@@](O)(C(C)=O)C[C@@H]3O[C@H]1C[C@H](N)[C@H](O)[C@H](C)O1` [DAUNORUBICIN], for which the figures for the IC50 in series [9] and in series [10] were 1.01 µM and 0.044 µM, respectively. Further, the “Ratio IC50” value in series [11] is recorded as 23.

Take `CC1(C)OC2=C(C(=O)C(=O)C3=C2OC(C)(C)[C@H]2COc4ccc5ccccc5c4[C@@H]32)[C@@H]2c3c(ccc4ccccc34)OC[C@@H]21`: in series [1], the inhibition of growth at 10 µM is 100%.

In the case of `O[C@@H](COc1cccc2ncccc12)CN1CCN([C@@H]2c3ccccc3[C@@H]3[C@H](c4ccccc42)C3(F)F)CC1` [ZOSUQUIDAR], the cytotoxicity at 72 h, 3 µM in [12] came to 2.4%. Testing at 3 µM in series [13] gave an inhibition of 3.1%. Also, the cytotoxicity at 72 h, 10 µM in series [3] was 2.4%. This compound gave an inhibition at 10 µM in series [8] of 3.1%.

As to `CC1(C)OC2=C(C(=O)C3=C(C2=O)[C@H]2c4cc(Br)ccc4OC[C@H]2C(C)(C)O3)[C@H]2c3cc(Br)ccc3OC[C@H]21`, the result in series [1] was inactive.

Turning to `CC1(C)OC2=C(C(=O)C(=O)C3=C2OC(C)(C)[C@H]2COc4ccc(Br)cc4[C@@H]32)[C@@H]2c3cc(Br)ccc3OC[C@@H]21`, the inhibition of growth at 10 µM was over 75% in series [1] and 75% in [14].
